{"source": "ChEMBL document CHEMBL4382230", "about": "“Structure-activity relationships, biological evaluation and structural studies of novel pyrrolonaphthoxazepines as antitumor agents” (Eur J Med Chem, 2019)", "key": {"[1]": {"test_system": "HL-60", "test": "Cell cycle arrest in human HL60 cells assessed as accumulation of cells at G2/M phase at 10 uM after 24 hrs by propidium iodide staining-based flow cytometric analysis", "assay_type": "functional", "summary_of_the_method": "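HL-60 exposed to 10 μM for 24 h, vehicle 0.1% DMSO. Cells plated at 2×10^5 cells/mL, stained in PBS with 0.1% sodium citrate, 0.1% NP40 and propidium iodide for 30 min at room temperature in the dark. DNA content by flow cytometry; G2/M fraction reported.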"}, "[2]": {"molecular_target": "T1, Tubulin (Homo sapiens) (UniProt P68371+Q9H4B7+P0DPH7+P68366+Q13509+Q71U36+P04350+Q3ZCM7+P07437+P68363+Q9BQE3+Q6PEY2+Q13885+Q9BVA1+Q9BUF5)", "test": "Inhibition of tubulin (unknown origin) polymerization at 27.5 uM measured over 70 mins by turbidity method", "assay_type": "protein-complex assay", "summary_of_the_method": "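Tubulin at 25 µM in GAB buffer (10 mM sodium phosphate, 30% glycerol, 1 mM EGTA, 6 mM MgCl2, 1 mM GTP, pH 6.7) with 27.5 µM compound or DMSO vehicle. Turbidity is read at 355 nm for 70 min at 37 °C. Data are normalized to the initial stable absorbance plateau to correct for compound absorbance.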"}, "[3]": {"test": "Apparent solubility of compound in sodium phosphate buffer at 15 uM after 20 mins", "assay_type": "physicochemical"}, "[4]": {"test_system": "A2780", "test": "Cytotoxicity against human A2780 cells after 48 hrs by MTT assay", "assay_type": "functional, cell-based", "details": "A2780, 48 h", "summary_of_the_method": "(§1)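 Cells seeded at 12,000 to 17,000 per well depending on line, incubated overnight, then given serial dilutions of ligand for 48 h. MTT at 2.5 mg/mL added for 4 h at 37 °C, formazan solubilized overnight (10% SDS, 45% dimethylformamide, pH 5.5), absorbance read at 595/690 nm. IC50 from log-dose response curves; mean ± SE of three independent assays.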"}, "[5]": {"test": "Cytotoxicity against human A2780AD cells after 48 hrs by MTT assay", "assay_type": "functional, cell-based", "summary_of_the_method": "as §1"}, "[6]": {"test": "Ratio of IC50 for human A2780AD cells to IC50 for human A2780 cells", "assay_type": "functional", "summary_of_the_method": "(§2)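 Relative resistance: IC50 in the P-gp overexpressing resistant line divided by IC50 in the parental line. Both IC50s came from the 48 h MTT assay (serial dilutions, absorbance at 595/690 nm, log-dose response curves, three independent assays).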"}, "[7]": {"test_system": "NIH3T3", "test": "Cytotoxicity against mouse NIH/3T3 cells after 48 hrs by MTT assay", "assay_type": "cell-based", "details": "NIH3T3, 48 h", "summary_of_the_method": "as §1"}, "[8]": {"test_system": "NIH3T3", "test": "Cytotoxicity against mouse NIH/3T3 cells harboring MDR G185 after 48 hrs by MTT assay", "assay_type": "functional, cell-based", "details": "NIH3T3, 48 h", "summary_of_the_method": "as §1"}, "[9]": {"test": "Ratio of IC50 for mouse NIH/3T3 cells harboring MDR G185 to IC50 for mouse NIH/3T3 cells", "summary_of_the_method": "as §2"}, "[10]": {"test_system": "NB-4", "test": "Cell cycle arrest in human NB4 cells assessed as accumulation of cells at G1 phase after 24 hrs by propidium iodide staining-based flow cytometric analysis", "assay_type": "functional", "summary_of_the_method": "(§3)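 NB4 cultured at 37 °C, 5% CO2 in RPMI-1640 with 10% heat-inactivated FBS. Treated at 50 and 100 nM, 1 and 10 μM for 24 h. Cells fixed/permeabilized in 70% ethanol overnight at 4 °C, then given RNase and 20 μg/ml PI for 30 min. Doublets excluded, 20,000 events per sample; cell-cycle phase distribution analysed.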"}, "[11]": {"test_system": "NB-4", "test": "Cell cycle arrest in human NB4 cells assessed as accumulation of cells at G2/M phase at 50 to 10000 nM after 24 hrs by propidium iodide staining-based flow cytometric analysis", "assay_type": "functional", "summary_of_the_method": "as §3"}, "[12]": {"test_system": "NB-4", "test": "Cell cycle arrest in human NB4 cells at 50 to 10000 nM after 24 hrs by propidium iodide staining-based flow cytometric analysis", "assay_type": "functional", "summary_of_the_method": "as §3"}, "[13]": {"test_system": "NB-4", "test": "Induction of differentiation in human NB4 cells at 500 nM after 24 hrs in presence of ATRA by CD11c staining-based flow cytometric analysis", "assay_type": "functional, cell-based", "summary_of_the_method": "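NB4 exposed to 0.5 μM compound together with 1 μM ATRA for 24 h. Cells stained with PE-conjugated CD11c (mouse IgG1-PE control) for 1 h at 4 °C in the dark, washed, resuspended in PBS with propidium iodide (0.25 μg/mL), then analysed by flow cytometry. Biological triplicates, mean ± S.E.M.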"}, "[14]": {"test_system": "HL-60", "test": "Induction of autophagy in serum starved human HL60 cells assessed as increase in LC3B-2 levels at 10 uM after 105 mins in presence of lysosomal inhibitor chloroquine by immunoblot analysis", "assay_type": "functional, cell-based", "summary_of_the_method": "(§4)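 HL-60 in serum-supplemented RPMI 1640, or starved in Earle's Balanced Salts for 15 min beforehand, then treated with 10 μM compound with or without 40 μM chloroquine for 1 h 45 min or 16 h. LC3B-II measured by immunoblot, densitometry normalized to actin, three independent experiments, Student's T-test.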"}, "[15]": {"test_system": "HL-60", "test": "Induction of autophagy in serum starved human HL60 cells assessed as increase in LC3B-2 levels at 10 uM after 105 mins by immunoblot analysis", "assay_type": "functional, cell-based", "summary_of_the_method": "as §4"}, "[16]": {"test_system": "HL-60", "test": "Induction of autophagy in human HL60 cells assessed as […] in LC3B-2 levels at 10 uM after 16 hrs in presence of lysosomal inhibitor chloroquine by immunoblot analysis", "assay_type": "functional, cell-based", "summary_of_the_method": "as §4"}, "[17]": {"molecular_target": "T1, Tubulin (Homo sapiens)", "test": "Displacement of podophyllotoxin from tubulin (unknown origin) by ultracentrifugation method", "assay_type": "protein-complex assay"}, "[18]": {"molecular_target": "T1, Tubulin (Homo sapiens)", "test": "Binding affinity to tubulin (unknown origin) by analytical ultracentrifugation"}, "[19]": {"test_system": "SCC-4", "test": "Cytotoxicity against human SCC4 cells after 48 hrs by MTT assay", "assay_type": "functional, cell-based", "details": "SCC-4, 48 h", "summary_of_the_method": "(§5)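 Cells (NCI-H929 in RPMI-1640 GlutaMAX; SCC4 in DMEM GlutaMAX; 10% FBS, 37 °C, 5% CO2) treated with increasing concentrations for 48 h. IC50 is the mean of three independent experiments.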"}, "[20]": {"test_system": "NCI-H929", "test": "Cytotoxicity against human NCI-H929 cells after 48 hrs by MTT assay", "assay_type": "functional, cell-based", "details": "NCI-H929, 48 h", "summary_of_the_method": "as §5"}, "[21]": {"test_system": "Ca9-22", "test": "Cytotoxicity against human Ca9-22 cells after 24 hrs by MTT assay", "assay_type": "functional, cell-based", "details": "Ca9-22, 24 h"}, "[22]": {"test_system": "Ca9-22", "test": "Cytotoxicity against human Ca9-22 cells after 48 hrs by MTT assay", "assay_type": "functional, cell-based", "details": "Ca9-22, 48 h"}, "[23]": {"test_system": "Ca9-22", "test": "Cytotoxicity against human Ca9-22 cells after 72 hrs by MTT assay", "assay_type": "functional, cell-based", "details": "Ca9-22, 72 h"}, "[24]": {"test_system": "SCC-4", "test": "Induction of apoptosis in human SCC4 cells at 50 uM after 48 hrs by Annexin V/propidium iodide staining-based flow cytometric analysis relative to control", "assay_type": "functional", "summary_of_the_method": "(§6)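 Seeding density: NCI-H929 and Ca9.22 at 30×10^4 cells/mL, SCC4 at 15×10^4 cells/mL. Cells exposed 48 h to compound (500 nM; 50 μM in SCC4 for one compound) or vehicle (1% EtOH v/v). Annexin V/PI staining, flow cytometry, 10,000 cells gated on vehicle-treated cells. Three independent experiments, mean ± S.E.M, T-test.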"}, "[25]": {"test_system": "Ca9-22", "test": "Induction of apoptosis in human Ca9-22 cells at 500 nM after 48 hrs by Annexin V/propidium iodide staining-based flow cytometric analysis relative to control", "assay_type": "functional, cell-based", "summary_of_the_method": "as §6"}, "[26]": {"test": "Solubility of compound in pH 7.4 aqueous solution after 12 hrs by HPLC analysis", "assay_type": "physicochemical", "summary_of_the_method": "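Water solubility at pH 7.4 measured by HPLC analysis.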"}}, "note": "Active and inactive are the calls of the source. The calls are words filed in the database; no cut-off is given here.", "data": [{"smiles": "CC(=O)OC1=C(c2ccc3c(c2)OCO3)Oc2cc3ccccc3cc2-n2cccc21", "values": [{"measurement": "Activity", "setting": "[1]", "value": "Active"}, {"measurement": "inhibition", "setting": "[2]", "value": "Active"}, {"measurement": "solubility at 20 min, 15 µM", "setting": "[3]", "value": 0.14, "unit": "µM"}, {"measurement": "IC50", "setting": "[4]", "value": 2.05, "unit": "µM"}, {"measurement": "IC50", "setting": "[5]", "value": 7.1, "unit": "µM"}, {"measurement": "Ratio IC50", "setting": "[6]", "value": 3.46}, {"measurement": "IC50", "setting": "[7]", "value": 2.77, "unit": "µM"}, {"measurement": "IC50", "setting": "[8]", "value": 2.04, "unit": "µM"}, {"measurement": "Ratio IC50", "setting": "[9]", "value": 0.73}, {"measurement": "Activity", "setting": "[10]", "value": "Dose-dependent effect"}, {"measurement": "Activity", "setting": "[11]", "value": "Active"}, {"measurement": "Activity", "setting": "[12]", "value": "inactive"}, {"measurement": "Activity", "setting": "[13]", "value": "Active"}, {"measurement": "Activity", "setting": "[14]", "value": "Active"}, {"measurement": "Activity", "setting": "[15]", "value": "Active"}, {"measurement": "Activity", "setting": "[16]", "value": "Active"}, {"measurement": "inhibition", "setting": "[17]", "value": "Active"}, {"measurement": "Kb", "setting": "[18]", "value": 2, "unit": "×10⁷ /M"}]}, {"smiles": "CC(=O)OC1=C(c2ccccc2-c2ccccc2)Oc2ccccc2-n2cccc21", "values": [{"measurement": "IC50", "setting": "[19]", "value": 9.37, "unit": "µM"}, {"measurement": "IC50", "setting": "[20]", "value": "> 50", "unit": "µM"}, {"measurement": "IC50", "setting": "[21]", "value": 8, "unit": "µM"}, {"measurement": "IC50", "setting": "[22]", "value": 6.3, "unit": "µM"}, {"measurement": "IC50", "setting": "[23]", "value": 4.5, "unit": "µM"}, {"measurement": "Activity", "setting": "[24]", "value": ">40", "unit": "%"}, {"measurement": "Activity", "setting": "[25]", "value": "inactive"}]}, {"smiles": "COC(=O)Nc1nc2ccc(C(=O)c3cccs3)cc2[nH]1", "note": "[NOCODAZOLE]", "values": [{"measurement": "solubility at 12 h", "setting": "[26]", "value": "< 1000", "unit": "µg/mL"}]}]}
